≈ marks a conversion by molar mass, not a printed value. Calls of active or inactive are those of the source. No cut-off for these calls is given here.
Key:
[1] = system: Mycobacterium avium; experiment: Antimycobacterial activity against isoniazid, rifampicin, ethambutol and ofloxacin-resistant Mycobacterium avium My 330/88 after 21 days; type: functional; details: My 330/88, 504 h
How it was run: (§1)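 Micromethod MIC in Šula's semisynthetic medium at 37 °C. Compounds added in DMSO at 1000 down to 0.032 µmol/L. Isoniazid standard in sterile water at 0.5–250 µmol/L. Inocula: H37Rv 10^3, M. avium 10^5, M. kansasii 10^4. Read at 14 and 21 d, plus 7 d for M. kansasii.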

[2] = system: Mycobacterium avium; experiment: Antimycobacterial activity against isoniazid, rifampicin, ethambutol and ofloxacin-resistant Mycobacterium avium My 330/88 after 14 days; type: functional; details: My 330/88, 336 h; how it was run: as §1
[3] = system: Mycobacterium tuberculosis; experiment: Antimycobacterial activity against Mycobacterium tuberculosis H37Rv My 331/88 after 21 days; type: functional; details: H37Rv My 331/88, 504 h; how it was run: as §1
[4] = system: Mycobacterium tuberculosis; experiment: Antimycobacterial activity against Mycobacterium tuberculosis H37Rv My 331/88 after 14 days; type: functional; details: H37Rv My 331/88, 336 h; how it was run: as §1
[5] = system: Trichophyton mentagrophytes; experiment: Antifungal activity against Trichophyton mentagrophytes 445 after 120 hrs by broth microdilution method; type: functional; details: Trichophyton mentagrophytes, 445, 120 h
How it was run: (§2)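 Filamentous dermatophyte tested by broth microdilution in RPMI 1640 with glutamine, fluconazole as reference. Value expressed as IC50 relative to growth control. Read at 72 and 120 h.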

[6] = system: Trichophyton mentagrophytes; experiment: Antifungal activity against Trichophyton mentagrophytes 445 after 72 hrs by broth microdilution method; type: functional; details: Trichophyton mentagrophytes, 445, 72 h; how it was run: as §2
[7] = system: Lichtheimia corymbifera; experiment: Antifungal activity against Absidia corymbifera 272 after 48 hrs by broth microdilution method; type: functional; details: Lichtheimia corymbifera, 272, 48 h
How it was run: (§3)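 Broth microdilution in RPMI 1640 with glutamine, fluconazole as reference. For yeasts, MIC is ≥80% growth reduction (IC80) versus control. For filamentous fungi, the value is expressed as IC50. Readings at 24 and 48 h.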

[8] = system: Lichtheimia corymbifera; experiment: Antifungal activity against Absidia corymbifera 272 after 24 hrs by broth microdilution method; type: functional; details: Lichtheimia corymbifera, 272, 24 h; how it was run: as §3
[9] = system: Aspergillus fumigatus; experiment: Antifungal activity against Aspergillus fumigatus 231 after 48 hrs by broth microdilution method; type: functional; details: Aspergillus fumigatus, 231, 48 h; how it was run: as §3
[10] = system: Aspergillus fumigatus; experiment: Antifungal activity against Aspergillus fumigatus 231 after 24 hrs by broth microdilution method; type: functional; details: Aspergillus fumigatus, 231, 24 h; how it was run: as §3
[11] = system: Trichosporon asahii; experiment: Antifungal activity against Trichosporon asahii 1188 after 48 hrs by broth microdilution method; type: functional; details: Trichosporon asahii, 1188, 48 h; how it was run: as §3
[12] = system: Trichosporon asahii; experiment: Antifungal activity against Trichosporon asahii 1188 after 24 hrs by broth microdilution method; type: functional; details: Trichosporon asahii, 1188, 24 h; how it was run: as §3
[13] = system: Pichia kudriavzevii; experiment: Antifungal activity against Candida krusei E28 after 48 hrs by broth microdilution method; type: functional; details: E28, 48 h; how it was run: as §3
[14] = system: Pichia kudriavzevii; experiment: Antifungal activity against Candida krusei E28 after 24 hrs by broth microdilution method; type: functional; details: E28, 24 h; how it was run: as §3
[15] = system: Candida albicans; experiment: Antifungal activity against Candida albicans ATCC 44859 after 48 hrs by broth microdilution method; type: functional; details: ATCC 44859, 48 h; how it was run: as §3
[16] = system: Candida albicans; experiment: Antifungal activity against Candida albicans ATCC 44859 after 24 hrs by broth microdilution method; type: functional; details: ATCC 44859, 24 h; how it was run: as §3
[17] = system: Nakaseomyces glabratus; experiment: Antifungal activity against Candida glabrata 20/I at 500 micromol/L after 24 to 48 hrs by broth microdilution method; type: functional, organism-based; how it was run: as §3
[18] = system: Candida tropicalis; experiment: Antifungal activity against Candida tropicalis 156 at 500 micromol/L after 24 to 48 hrs by broth microdilution method; type: functional, organism-based; how it was run: as §3
[19] = system: Pseudomonas aeruginosa; experiment: Antibacterial activity against Pseudomonas aeruginosa CCM 1961 at 500 micromol/L after 24 to 48 hrs by broth microdilution method; type: functional, organism-based
How it was run: (§4)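 Broth microdilution in Mueller–Hinton broth, compounds dissolved in DMSO, tested over a dilution series from 500 downward. MIC taken as ≥95% growth reduction (IC95) versus drug-free control. Benzylpenicillin comparator. Readings at 24 and 48 h.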

[20] = system: Klebsiella pneumoniae; experiment: Antibacterial activity against ESBL-positive Klebsiella pneumoniae J 14368/08 at 500 micromol/L after 24 to 48 hrs by broth microdilution method; type: functional, organism-based; how it was run: as §4
[21] = system: Klebsiella pneumoniae; experiment: Antibacterial activity against Klebsiella pneumoniae D 11750/08 at 500 micromol/L after 24 to 48 hrs by broth microdilution method; type: functional, organism-based; how it was run: as §4
[22] = system: Escherichia coli; experiment: Antibacterial activity against Escherichia coli CCM 4517 at 500 micromol/L after 24 to 48 hrs by broth microdilution method; type: functional, organism-based; how it was run: as §4
[23] = system: Enterococcus sp.; experiment: Antibacterial activity against Enterococcus sp. J 14365/08 at 500 micromol/L after 24 to 48 hrs by broth microdilution method; type: functional, organism-based; how it was run: as §4
[24] = system: Staphylococcus epidermidis; experiment: Antibacterial activity against Staphylococcus epidermidis H 6966/08 after 48 hrs by broth microdilution method; type: functional; details: H 6966/08, 48 h; how it was run: as §4
[25] = system: Staphylococcus epidermidis; experiment: Antibacterial activity against Staphylococcus epidermidis H 6966/08 after 24 hrs by broth microdilution method; type: functional; details: H 6966/08, 24 h; how it was run: as §4
[26] = system: Staphylococcus aureus; experiment: Antibacterial activity against methicillin-resistant Staphylococcus aureus H 5996/08 after 48 hrs by broth microdilution method; type: functional; details: H 5996/08, 48 h; how it was run: as §4
[27] = system: Staphylococcus aureus; experiment: Antibacterial activity against methicillin-resistant Staphylococcus aureus H 5996/08 after 24 hrs by broth microdilution method; type: functional; details: H 5996/08, 24 h; how it was run: as §4
[28] = system: Staphylococcus aureus; experiment: Antibacterial activity against Staphylococcus aureus CCM 4516/08 after 48 hrs by broth microdilution method; type: functional; details: CCM 4516/08, 48 h; how it was run: as §4
[29] = system: Staphylococcus aureus; experiment: Antibacterial activity against Staphylococcus aureus CCM 4516/08 after 24 hrs by broth microdilution method; type: functional; details: CCM 4516/08, 24 h; how it was run: as §4
[30] = system: Mycobacterium kansasii; experiment: Antimycobacterial activity against Mycobacterium kansasii 6509/96 after 21 days; type: functional; details: 6509/96, 504 h; how it was run: as §1
[31] = system: Mycobacterium kansasii; experiment: Antimycobacterial activity against Mycobacterium kansasii 6509/96 after 14 days; type: functional; details: 6509/96, 336 h; how it was run: as §1
[32] = system: Mycobacterium kansasii; experiment: Antimycobacterial activity against Mycobacterium kansasii 6509/96 after 7 days; type: functional; details: 6509/96, 168 h; how it was run: as §1
[33] = system: Mycobacterium kansasii; experiment: Antimycobacterial activity against Mycobacterium kansasii My 235/80 after 21 days; type: functional; details: My 235/80, 504 h; how it was run: as §1
[34] = system: Mycobacterium kansasii; experiment: Antimycobacterial activity against Mycobacterium kansasii My 235/80 after 14 days; type: functional; details: My 235/80, 336 h; how it was run: as §1
[35] = system: HepG2; experiment: Cytotoxicity against human HepG2 cells after 24 hrs by CellTiter assay; type: cell-based; details: HepG2, 24 h
How it was run: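 HepG2 cells (passage 27–33) in MEM with 10% FBS, L-glutamine and NEAA, seeded at 1×10^4 per well. Treated next day with compounds at 0.1–100 µM (or 0.1–25 µmol/L), triplicates, <1% DMSO, for 24 h at 37 °C, 5% CO2. MTS reagent added for 2 h, absorbance read at 490 nm. IC50 taken against untreated (100%) and 10% DMSO (0%) controls.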

[36] = system: Mycobacterium kansasii; experiment: Antimycobacterial activity against Mycobacterium kansasii My 235/80 after 7 days; type: functional; details: My 235/80, 168 h; how it was run: as §1

SMILES | MIC [1] [µM] | MIC [2] [µM] | MIC [3] [µM] | MIC [4] [µM] | MIC50 [5] [µM] | MIC50 [6] [µM] | MIC50 [7] [µM] | MIC50 [8] [µM] | MIC50 [9] [µM] | MIC50 [10] [µM] | MIC80 [11] [µM] | MIC80 [12] [µM] | MIC80 [13] [µM] | MIC80 [14] [µM] | MIC80 [15] [µM] | MIC80 [16] [µM] | Activity [17] | Activity [18] | Activity [19] | Activity [20] | further results
CCOP(=O)(OCC)Oc1ccc(Cl)cc1C(=O)Nc1cccc(Cl)c1 | 16 (≈ 6.69 µg/mL) | 16 (≈ 6.69 µg/mL) | 4 (≈ 1.67 µg/mL) | 4 (≈ 1.67 µg/mL) | > 500 | > 500 | > 500 | > 500 | > 500 | > 500 | > 500 | > 500 | > 500 | > 500 | > 500 | > 500 | inactive | inactive | inactive | inactive | Activity [21]: inactive; Activity [22]: inactive; Activity [23]: inactive; MIC95 [24]: 125 µM (≈ 52.3 µg/mL); MIC95 [25]: 125 µM (≈ 52.3 µg/mL); MIC95 [26]: 500 µM (≈ 209 µg/mL); MIC95 [27]: 500 µM (≈ 209 µg/mL); MIC95 [28]: 500 µM (≈ 209 µg/mL); MIC95 [29]: 500 µM (≈ 209 µg/mL); MIC [30]: 16 µM (≈ 6.69 µg/mL); MIC [31]: 16 µM (≈ 6.69 µg/mL); MIC [32]: 8 µM (≈ 3.35 µg/mL); MIC [33]: 8 µM (≈ 3.35 µg/mL); MIC [34]: 8 µM (≈ 3.35 µg/mL); IC50 [35]: 2.68 µM; MIC [36]: 8 µM (≈ 3.35 µg/mL)
CCOP(=O)(OCC)Oc1ccc(Cl)cc1C(=O)Nc1cccc(F)c1 | 32 (≈ 12.9 µg/mL) | 32 (≈ 12.9 µg/mL) | 8 (≈ 3.21 µg/mL) | 8 (≈ 3.21 µg/mL) | 62.5 (≈ 25.1 µg/mL) | 62.5 (≈ 25.1 µg/mL) | > 500 | > 500 | > 500 | > 500 | > 500 | > 500 | > 500 | > 500 | > 500 | > 500 | inactive | inactive | inactive | inactive | Activity [21]: inactive; Activity [22]: inactive; Activity [23]: inactive; MIC95 [24]: 500 µM (≈ 201 µg/mL); MIC95 [25]: 250 µM (≈ 100 µg/mL); MIC95 [26]: > 500 µM; MIC95 [27]: 500 µM (≈ 201 µg/mL); MIC95 [28]: 500 µM (≈ 201 µg/mL); MIC95 [29]: 125 µM (≈ 50.2 µg/mL); MIC [30]: 32 µM (≈ 12.9 µg/mL); MIC [31]: 32 µM (≈ 12.9 µg/mL); MIC [32]: 16 µM (≈ 6.43 µg/mL); MIC [33]: 32 µM (≈ 12.9 µg/mL); MIC [34]: 32 µM (≈ 12.9 µg/mL); IC50 [35]: 17.2 µM; MIC [36]: 16 µM (≈ 6.43 µg/mL)
